The values that follow come from the array DNA melting data of Ke et al. (doi:10.1101/2024.01.08.574731).

A short description of series [1]: melting temperature; fluorescence melt of hairpins on a sequencing array, two-state fit, raised by 9.35 °C to match UV melts. The settings on record: sodium 0.088 M. Put shortly: (§1)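 To match UV melts, fitted temperatures were raised by 9.35 °C. These fits were bootstrapped two-state models that gave melting temperature and folding enthalpy, combined by inverse variance over four replicates. The input was normalised Cy3 fluorescence of library hairpins with annealed Cy3 and quencher oligos on a sequenced MiSeq flow cell, imaged in 50 mM Na-HEPES pH 8.0, 25 mM NaCl in 2.5 °C steps up to 60 °C.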

The nature of series [2]: folding enthalpy; higher = less favourable; fluorescence melt of hairpins on a sequencing array, two-state fit. Conditions: sodium 0.088 M. Put shortly:
as §1

Regarding GTGAGTGGAAACGCTTAC ((.((.(....).)).)), the Tm in series [1] stood at 33.1 °C. Besides, the folding enthalpy in series [2] is -16.2 kcal/mol.
For the sequence GTGATCACGAAAGTGCAC (((..(((....)))))), in series [1], the Tm came to 30.7 °C. In series [2], the folding enthalpy is -12.5 kcal/mol.
The corresponding values for GTGATCGAAAGATAGCAC ((((((....)))..))) are 28.3 °C and -15.6 kcal/mol.
For GTGATCGAAAGATCCAC ((((((....))).))), in that order: 43.9 °C and -13.3 kcal/mol.
The corresponding values for GTGATCGAAAGATCCCAC ((((((....)))..))) are 32.4 °C and -10.7 kcal/mol.
For the sequence GTGATCGAAAGATTCAC ((((((....))).))), the Tm in series [1] was determined as 43.4 °C. Further, in series [2], the folding enthalpy is -24.1 kcal/mol.
The corresponding values for GTGATCGGAAACAATCAC (((((.(....).))))) are 36.3 °C and -32.9 kcal/mol.
For GTGATGCGAAAGCAACAC (((.(((....))).))), in that order: 56.4 °C and -33.4 kcal/mol.
Regarding GTGATGCGAAAGCACCAC (((.(((....))).))), in series [1], the Tm is 54.2 °C. In addition, in series [2], the folding enthalpy was -29.2 kcal/mol.
On to GTGATGGGAAACCACCAC (((.(((....))).))), for which the Tm in series [1] came out at 42.3 °C. In addition, the folding enthalpy in series [2] was -29.7 kcal/mol.
For GTGATGGGAAACCGTTAC ((.(.((....)).).)), in that order: 31 °C and -18.6 kcal/mol.
Turning to GTGATTCGAAAGAACCAC (((.(((....))).))), the Tm in series [1] stood at 44.8 °C. In series [2], the folding enthalpy is -33.2 kcal/mol.
GTGATTGAAAAATCAC ((((((....)))))): the Tm in series [1] was determined as 51.7 °C. In series [2], the folding enthalpy was -29.5 kcal/mol.
The corresponding values for GTGCAAACGAAAGTTCAC (((..(((....)))))) are 33.2 °C and -7.78 kcal/mol.
The corresponding values for GTGCAACCGAAAGGTCAC (((..(((....)))))) are 40.1 °C and -16.6 kcal/mol.
The corresponding values for GTGCAACGAAAGTTCCAC (((.(((....))).))) are 38.1 °C and -10.3 kcal/mol.
Consider GTGCAAGGAAACCTGCAC (((((.(....).))))), for which, in series [1], the Tm is 51.4 °C. Also, the folding enthalpy in series [2] is -35.9 kcal/mol.
For GTGCAAGGAAACTTACAC (((.(((....))).))), in that order: 34.8 °C and -21.5 kcal/mol.
The corresponding values for GTGCAAGGAAACTTGCAC (((((((....))))))) are 65.8 °C and -31.8 kcal/mol.
For GTGCAAGGAAACTTGTAC ((.((((....)))).)), in that order: 45 °C and -32.5 kcal/mol.
On to GTGCAATCGAAAGATCAC (((..(((....)))))), for which, in series [1], the Tm is 30 °C. In series [2], the folding enthalpy was -14 kcal/mol.
As to GTGCACACGAAAGTGCAC (((..(((....)))))), the Tm in series [1] is 60 °C. Also, the folding enthalpy in series [2] is -30.8 kcal/mol.
For the sequence GTGCACCCGAAAGGGCAC (((..(((....)))))), in series [1], the Tm is 52.1 °C. Further, the folding enthalpy in series [2] is -23.9 kcal/mol.
The corresponding values for GTGCACGAAAGTGCCAC ((((((....))).))) are 54.5 °C and -8.14 kcal/mol.
With GTGCACGAAAGTGGGCAC ((((((....)))..))), the Tm in series [1] came to 52.6 °C. Moreover, the folding enthalpy in series [2] is -22.6 kcal/mol.
Regarding GTGCACGAAAGTGGTCAC ((((((....)))..))), in series [1], the Tm came to 40.2 °C. Also, in series [2], the folding enthalpy is -15.9 kcal/mol.
On to GTGCACGGAAACATGCAC (((((.(....).))))), for which the Tm in series [1] was found to be 47.9 °C. In series [2], the folding enthalpy was -34.6 kcal/mol.
In the case of GTGCACGGAAACGTGTGC (..((((....))))..), the Tm in series [1] is 50.2 °C. Further, the folding enthalpy in series [2] is -27.7 kcal/mol.
As for GTGCAGGAAACTGCAC ((((((....)))))), the Tm in series [1] amounted to 68.2 °C. Further, the folding enthalpy in series [2] is -35.9 kcal/mol.
For GTGCAGGCGAAAGCCCAC (((..(((....)))))), in that order: 48.9 °C and -10.8 kcal/mol.
The corresponding values for GTGCAGGGAAACCTGTAC ((.((((....)))).)) are 49.6 °C and -36.1 kcal/mol.
The corresponding values for GTGCAGGGAAACTTGCAC (((((.(....).))))) are 52.5 °C and -40.7 kcal/mol.
As to GTGCATCGAAAGATTCAC (((.(((....))).))), the Tm in series [1] worked out at 43.4 °C. In addition, the folding enthalpy in series [2] was -30.1 kcal/mol.
GTGCATGCGAAAGCACAC (((..(((....)))))): the Tm in series [1] was 46.3 °C. For the same sequence, in series [2], the folding enthalpy is -12.2 kcal/mol.
In the case of GTGCATGGAAACATGCGC (.(((((....))))).), the Tm in series [1] came to 56.9 °C. In addition, the folding enthalpy in series [2] was -21.5 kcal/mol.
Take GTGCATGGAAACATGTAC ((.((((....)))).)): the Tm in series [1] worked out at 48.7 °C. The folding enthalpy in series [2] was -31.7 kcal/mol.
